PKD1 kinase inh: PKD1 (human) kinase inhibition; Q15139; PKD1 kinase fluorescence polarization assay; inhibition, % (concentration not given with the values); 0.056% of 200,000 active
GSH bead fluor: GSH bead compound fluorescence profile; 0.25% of 190,000 active; fluorescence (KMESF) at 10 µM; GSH beads flow cytometry, compound fluorescence 488/530 nm; hits give high values; AID 1776; in the data active = fluorescence above about 89;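 also: glutathione beads carrying GST-tagged Bcl family fusion proteins plus one bare bead set; values are compound well signal with DMSO vehicle wells as background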
ABCG2 block: blocks JC-1 efflux by human ABCG2 transporter; Q9UNQ0; IgMXP3 cells, flow cytometry; inhibition, % at 6.6 µM; 0.1% of 190,000 active; AID 1325;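 active = inhibition above 80%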;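 also: 0% = DMSO and 100% = nicardipine control wells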
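Test system: IgMXP3 (ABCG2) plus far-red-tagged CCRF-Adr (ABCB1) cells. Reagent: JC-1 dye as substrate. Timing: 10 min exposure at 25 °C with rotation, no wash. Measured by: flow cytometric JC-1 green MFI at 530 nm. Read-out: percent efflux inhibition, scaled nicardipine 100% to DMSO 0%. Control set: nicardipine and DMSO wells.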
ABCB1 block: blocks JC-1 efflux by human ABCB1 transporter. P08183. CCRF-Adr cells, flow cytometry. inhibition, % at 6.6 µM. 0.067% of 190,000 active. AID 1326; in the data active = inhibition above about 40%;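 also: 0% = vehicle and 100% = reference inhibitor; higher value means more JC-1 retained so stronger ABCB1 efflux block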
Target sequence (P08183 whole entry, looked up): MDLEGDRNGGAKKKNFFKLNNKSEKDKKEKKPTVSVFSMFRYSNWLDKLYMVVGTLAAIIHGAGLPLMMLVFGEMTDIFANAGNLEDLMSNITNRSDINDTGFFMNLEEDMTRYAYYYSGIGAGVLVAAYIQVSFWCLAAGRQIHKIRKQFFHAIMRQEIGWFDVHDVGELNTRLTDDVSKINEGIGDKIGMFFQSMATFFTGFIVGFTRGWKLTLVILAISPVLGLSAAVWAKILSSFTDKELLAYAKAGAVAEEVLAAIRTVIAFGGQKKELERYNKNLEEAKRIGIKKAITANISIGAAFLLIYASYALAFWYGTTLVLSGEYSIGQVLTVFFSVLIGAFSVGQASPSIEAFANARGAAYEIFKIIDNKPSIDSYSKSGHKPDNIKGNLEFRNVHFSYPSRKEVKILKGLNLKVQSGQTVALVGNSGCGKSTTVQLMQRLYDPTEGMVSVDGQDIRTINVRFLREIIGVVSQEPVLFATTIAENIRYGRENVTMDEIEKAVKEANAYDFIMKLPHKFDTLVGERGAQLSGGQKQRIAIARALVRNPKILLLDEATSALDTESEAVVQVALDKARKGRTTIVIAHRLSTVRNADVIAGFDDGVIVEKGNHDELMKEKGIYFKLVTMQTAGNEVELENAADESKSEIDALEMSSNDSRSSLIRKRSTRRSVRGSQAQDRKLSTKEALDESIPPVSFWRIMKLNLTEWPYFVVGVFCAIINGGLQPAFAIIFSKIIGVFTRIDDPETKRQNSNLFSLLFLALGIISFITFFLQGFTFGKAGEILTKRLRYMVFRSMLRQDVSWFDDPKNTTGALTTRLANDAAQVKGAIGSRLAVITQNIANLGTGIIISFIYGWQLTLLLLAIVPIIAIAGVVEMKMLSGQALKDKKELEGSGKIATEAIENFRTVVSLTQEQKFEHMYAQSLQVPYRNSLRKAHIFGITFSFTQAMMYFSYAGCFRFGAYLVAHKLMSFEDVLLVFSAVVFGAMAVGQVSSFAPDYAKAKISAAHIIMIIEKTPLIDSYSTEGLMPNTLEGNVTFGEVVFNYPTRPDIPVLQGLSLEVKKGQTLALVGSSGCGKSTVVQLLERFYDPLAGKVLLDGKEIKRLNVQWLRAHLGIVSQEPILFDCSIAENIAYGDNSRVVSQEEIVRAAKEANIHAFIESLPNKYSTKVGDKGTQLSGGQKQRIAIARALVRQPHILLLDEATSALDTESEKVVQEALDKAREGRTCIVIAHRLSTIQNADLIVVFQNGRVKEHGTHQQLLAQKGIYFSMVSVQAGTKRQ
Avidin bead fluor: compound fluoresces at 488/530 nm on avidin beads | compound fluorescence 488/530 nm, flow cytometry; hits give high values | AID 1775 | 0.38% of 220,000 active | fluorescence (KMESF) at 10 µM; in the data active = fluorescence above about 47
Lmaj promast: reduces viability of Leishmania major promastigotes; resazurin fluorescence viability; inhibition, % at 10 µM; 9% of 200,000 active;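 also: promastigotes grown with compound for 44 hours at 28 °C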
Active calls of the source: *. The sample as a whole holds a higher share of hits than the screen did. Rule as the data show it, unless noted: active = inhibition above about 50%; inactive = the rest.

`COc1ccc(-c2c(S(=O)(=O)c3ccccc3)cnn2-c2ccccc2)cc1` gave PKD1 kinase inh -2, GSH bead fluor 34, ABCG2 block 21, ABCB1 block 3, Avidin bead fluor 11 and Lmaj promast 59*.
`Cc1cccc(-n2nc(C)c3c(C(=O)O)cc(-c4cccs4)nc32)c1` gave PKD1 kinase inh -4, GSH bead fluor 11, ABCG2 block -3, ABCB1 block -1, Avidin bead fluor 13 and Lmaj promast -1.
Screening O=C(COC(=O)/C=C/c1cccs1)Nc1ccccc1Cl returned PKD1 kinase inh -5, GSH bead fluor 8, ABCG2 block 2, ABCB1 block 0, Avidin bead fluor 22 and Lmaj promast -8.
Screening O=S(=O)(c1ccc(F)cc1)N1CCN(c2ccccn2)CC1 returned PKD1 kinase inh 2, GSH bead fluor 15, ABCG2 block 6, ABCB1 block 2, Avidin bead fluor 10 and Lmaj promast -5.
Screening CC(=O)Nc1ccc2c(COC(=O)[C@H](C)N3C(=O)C4CCCCC4C3=O)cc(=O)oc2c1 (some centres not stated) returned Avidin bead fluor 10.
For O=C(CSc1nnc2c(n1)[nH]c1ccccc12)OCc1ccccc1 the results were PKD1 kinase inh 7, GSH bead fluor 18, ABCG2 block 1, ABCB1 block 0, Avidin bead fluor 22 and Lmaj promast 79*.
Screening COc1ccc(C(c2nnnn2Cc2ccccc2)N2CCN(c3nc4ccccc4s3)CC2)cc1OC (configuration not stated) returned PKD1 kinase inh -9, GSH bead fluor 31, ABCG2 block 0, ABCB1 block 9, Avidin bead fluor 4 and Lmaj promast 100*.
CCCCOc1ccc(C(=S)N2CCC(C(N)=O)CC2)cc1 was read as PKD1 kinase inh -1, GSH bead fluor 13, ABCG2 block 0, ABCB1 block 0, Avidin bead fluor 13 and Lmaj promast -5.
`COc1ccccc1NC(=S)N1CCC(NC(=O)NC23CC4CC(CC(C4)C2)C3)CC1` gave PKD1 kinase inh -4, GSH bead fluor 23, ABCG2 block 2, ABCB1 block 1, Avidin bead fluor 12 and Lmaj promast 97*.
For Cc1cc(C)c2c(=O)[nH]c(SCC(=O)c3ccc(F)c(C)c3)nc2n1 the results were PKD1 kinase inh -8, GSH bead fluor 12, ABCG2 block 0, ABCB1 block 0, Avidin bead fluor 12 and Lmaj promast -4.
Screening O=C(O)c1ccc(N2C(=O)/C(=C/c3ccc(-c4ccc([N+](=O)[O-])cc4)o3)C=C2c2ccccc2)cc1 returned PKD1 kinase inh -2, GSH bead fluor 9, ABCG2 block 4, ABCB1 block 3, Avidin bead fluor 29 and Lmaj promast 99*.
`Cc1c(CN(C)C(=O)/C=C/c2ccc([N+](=O)[O-])cc2)cnn1C` gave PKD1 kinase inh -4, GSH bead fluor 10, ABCG2 block -1, ABCB1 block 0, Avidin bead fluor 11 and Lmaj promast -1.
For O=C(Nc1ccc(OC(F)(F)F)cc1)c1[nH]ncc1[N+](=O)[O-] the results were PKD1 kinase inh 0, GSH bead fluor 12, ABCG2 block 26, ABCB1 block 1, Avidin bead fluor 9 and Lmaj promast -1.
`CC1CC(C)CN(CCCCOc2ccc([N+](=O)[O-])cc2)C1` (configuration not stated) gave PKD1 kinase inh -10, GSH bead fluor 23, ABCG2 block 0, ABCB1 block 0, Avidin bead fluor 11 and Lmaj promast 95*.
For C=CCn1c(SCC(=O)Nc2ccc(C(=O)OCC)cc2)nnc1-c1sc(N)nc1C the results were PKD1 kinase inh 0, GSH bead fluor 17, ABCG2 block 0, ABCB1 block 0, Avidin bead fluor 37 and Lmaj promast 58*.
Screening COc1cccc(CN(Cc2ccco2)S(=O)(=O)c2ccc(S(=O)(=O)NCc3ccccc3)cc2)c1OC returned PKD1 kinase inh -3, GSH bead fluor 15, ABCG2 block 9, ABCB1 block 2, Avidin bead fluor 6 and Lmaj promast 97*.
Screening CCn1c(CCNC(=O)c2ccc(OC)cc2)nnc1SCc1ccc(Cl)c(Cl)c1 returned PKD1 kinase inh -6, GSH bead fluor 10, ABCG2 block 16, ABCB1 block 4, Avidin bead fluor 10 and Lmaj promast 93*.
`C=CCNCCCCOc1ccc(OCc2ccccc2)cc1` gave PKD1 kinase inh -12, GSH bead fluor 25, ABCG2 block 1, ABCB1 block 1, Avidin bead fluor 10 and Lmaj promast 99*.
Cc1ccsc1/C=C/c1ccc2ccccc2n1 was read as PKD1 kinase inh -5, GSH bead fluor 34, ABCG2 block 2, ABCB1 block 0, Avidin bead fluor 11 and Lmaj promast 0.
For O=[N+]([O-])c1cc(Cl)cc(/C=N/NC(=S)Nc2ccc(S(=O)(=O)N3CCOCC3)cc2)c1O the results were Avidin bead fluor 4.
CCC1Oc2ccc(C)cc2N(CC(=O)N(Cc2cccnc2)Cc2cccc(F)c2)C1=O (configuration not stated) was read as PKD1 kinase inh -12, GSH bead fluor 12, ABCG2 block 9, ABCB1 block 3, Avidin bead fluor 27 and Lmaj promast 93*.
Screening CN(C)CCOCCOc1ccc(Cl)cc1C(C)(C)C returned PKD1 kinase inh 3, GSH bead fluor 11, ABCG2 block 11, ABCB1 block 3, Avidin bead fluor 8 and Lmaj promast 98*.
Screening COc1ccccc1N(CC(=O)N/N=C/c1c(O)ccc2ccccc12)S(C)(=O)=O returned PKD1 kinase inh -3, GSH bead fluor 6, ABCG2 block 1, ABCB1 block 0, Avidin bead fluor 0 and Lmaj promast 99*.
`O=C(COC(=O)C1Cc2ccccc2CN1C(=O)c1ccccc1Cl)Nc1ccc(N2CCOCC2)cc1` (configuration not stated) gave PKD1 kinase inh -2, GSH bead fluor 9, ABCG2 block 6, ABCB1 block 3, Avidin bead fluor 14 and Lmaj promast 77*.
`ClCc1ncc(-c2ccc(Cl)cc2)o1` gave PKD1 kinase inh -3, GSH bead fluor 16, ABCG2 block 1, ABCB1 block -1, Avidin bead fluor 11 and Lmaj promast 9.
Screening COC(=O)c1ccc(NC(=O)CSC2=NC(=O)C(c3ccccc3)C(=O)N2)cc1 (configuration not stated) returned PKD1 kinase inh -10, GSH bead fluor 5, ABCG2 block 0, Avidin bead fluor 11 and Lmaj promast 53*.
Screening CCOC(=O)NC(=O)c1cn(Nc2ccccc2)c(=O)[nH]c1=O returned Avidin bead fluor 3.
O=c1[nH]c(-c2ccccn2)nc(C(F)(F)F)c1Br was read as PKD1 kinase inh 0, GSH bead fluor 17, ABCG2 block 2, ABCB1 block 0, Avidin bead fluor 8 and Lmaj promast 97*.

From PubChem
